Laboratory results as given in ChEMBL document CHEMBL1143412, “RSV604, a novel inhibitor of respiratory syncytial virus replication” (Antimicrob Agents Chemother, 2007).
Activity calls are given as the source filed them. No cut-off for these calls is given here.

How the values were obtained:
[1] = system: Respiratory syncytial virus; test: Antiviral activity against RSV A2 infected human Hep2 cells after 5 days by plaque reduction assay; assay type: functional, organism-based; conditions: A2, HEp-2, 120 h
Summary of the method: (§1)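 HEp-2 monolayers in six-well plates infected with 0.2 ml of 500 PFU/ml virus. After 2 h, overlaid with DMEM, 2% FBS, 0.6% agarose plus compound dilution series. Incubated 5 days, formaldehyde-fixed, plaques stained with methylene blue or immunostained and counted. Activity expressed as percent of plaques in untreated infected wells.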

[2] = system: Respiratory syncytial virus; test: Antiviral activity against RSV RSS with N protein I129L plus L139I mutant mutation in human Hep2 cells after 5 days by plaque reduction assay; assay type: functional, organism-based; conditions: HEp-2, 120 h; summary of the method: as §1
[3] = system: Respiratory syncytial virus; test: Antiviral activity against recombinant RSV expressing GFP infected HAE cells assessed as lack of viral replication-dependent green fluorescence level at 20 uM by fluorescence microscopy; assay type: functional, organism-based
Bovine orthopneumovirus = test: Antiviral activity against bovine RSV snook infected human Hep2 cells after 5 days by plaque reduction assay; assay type: functional, organism-based, Bovine respiratory syncytial virus; conditions: HEp-2, 120 h; summary of the method: as §1
[4] = system: Respiratory syncytial virus; test: Antiviral activity against RSV RSS infected human Hep2 cells assessed as reduction of viral antigen synthesis after 3 days by ELISA; assay type: functional, organism-based; conditions: HEp-2, 72 h
Summary of the method: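 HEp-2 cells seeded at 5 × 10³ per well in DMEM/10% FBS for 24 h, infected with RSV RSS at MOI about 0.02, serial compound dilutions for 3 days. Cells fixed and permeabilised in methanol-acetone, blocked in milk-Tween. Probed with mouse anti-RSV monoclonal then HRP anti-mouse. Developed with o-phenylenediamine/H2O2, absorbance […].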

[5] = system: Respiratory syncytial virus; test: Drug resistance, ratio of EC50 for RSV RSS M2 mutant to EC50 for wild type RSV RSS; assay type: functional
[6] = system: Respiratory syncytial virus; test: Antiviral activity against RSV Long infected human Hep2 cells after 5 days by plaque reduction assay; assay type: functional, organism-based; conditions: HEp-2, 120 h; summary of the method: as §1
[7] = system: Respiratory syncytial virus; test: Antiviral activity against RSV RSS with N protein N105D mutation in human Hep2 cells after 5 days by plaque reduction assay; assay type: functional, organism-based; conditions: HEp-2, 120 h; summary of the method: as §1
[8] = system: Respiratory syncytial virus; test: Antiviral activity against 1.5 MOI RSV RSS infected human Hep2 cells assessed as inhibition of virus-induced cell death after 6 days by XTT assay; assay type: functional, organism-based; conditions: HEp-2, 144 h
[9] = system: Respiratory syncytial virus; test: Antiviral activity against RSV A isolates infected human Hep2 cells after 5 days by plaque reduction assay; assay type: functional, organism-based; conditions: HEp-2, 120 h; summary of the method: as §1
Human respirovirus 1 = test: Antiviral activity against Parainfluenza virus type 1 infected human Hep2 cells after 5 days by plaque reduction assay; assay type: functional, organism-based; conditions: Human respirovirus 1, HEp-2, 120 h; summary of the method: as §1
[10] = system: Respiratory syncytial virus; test: Antiviral activity against RSV RSS with N protein L139I mutation in human Hep2 cells after 5 days by plaque reduction assay; assay type: functional, organism-based; conditions: HEp-2, 120 h; summary of the method: as §1
[11] = system: Respiratory syncytial virus; test: Antiviral activity against RSV RSS M2 mutant infected human Hep2 cells after 5 days by plaque reduction assay; assay type: functional, organism-based; conditions: HEp-2, 120 h; summary of the method: as §1
[12] = system: Respiratory syncytial virus; test: Antiviral activity against recombinant RSV expressing GFP infected HAE cells assessed as inhibition of viral replication at 2 uM by fluorescence microscopy; assay type: functional, organism-based
[13] = system: Respiratory syncytial virus; test: Antiviral activity against RSV B isolates infected human Hep2 cells after 5 days by plaque reduction assay; assay type: functional, organism-based; conditions: HEp-2, 120 h; summary of the method: as §1
[14] = Cytotoxicity against RSV RSS infected human Hep2 cells after 6 days by XTT assay; assay type: cell-based, HEp-2
[15] = system: Respiratory syncytial virus; test: Drug resistance, ratio of EC50 for RSV RSS with N protein I129L plus L139I mutant mutation to EC50 for wild type RSV RSS; assay type: functional
Metapneumovirus = test: Antiviral activity against human Metapneumovirus infected human Hep2 cells after 5 days by plaque reduction assay; assay type: functional, organism-based; conditions: HEp-2, 120 h; summary of the method: as §1
[16] = system: Respiratory syncytial virus; test: Antiviral activity against plaque picked RSV604-resistant RSV RSS from passage 2 in human Hep2 cells by plaque reduction assay; assay type: functional, organism-based; conditions: HEp-2; summary of the method: as §1
[17] = system: Pneumonia virus of mice 15; test: Antiviral activity against Pneumonia virus of mice 15 infected human Hep2 cells after 5 days by plaque reduction assay; assay type: functional, organism-based; conditions: murine pneumonia virus, HEp-2, 120 h; summary of the method: as §1
[18] = system: Respiratory syncytial virus; test: Drug resistance, ratio of EC50 for plaque picked A-33903-resistant RSV RSS from passage 2 to EC50 for DMSO-passaged wild type RSV RSS; assay type: functional
[19] = system: Respiratory syncytial virus; test: Antiviral activity against RSV RSS infected human Hep2 cells assessed as inhibition of virus-induced cell death after 6 days by XTT assay; assay type: functional, organism-based; conditions: HEp-2, 144 h
Summary of the method: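 HEp-2 cells seeded at 4 × 10³ per well in DMEM with 10% FBS, infected next day with RSV RSS dosed to give about 80% cytopathic effect by day 6. Serial compound dilutions (top 10 μM, 0.5% DMSO) present throughout. Viability read by XTT reduction after 6 days. EC50 taken as 50% reduction in virus-induced cell death.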

[20] = system: Respiratory syncytial virus; test: Antiviral activity against DMSO-passaged wild type RSV RSS infected human Hep2 cells by plaque reduction assay; assay type: functional, organism-based; conditions: HEp-2; summary of the method: as §1
Human respirovirus 3 = test: Antiviral activity against Parainfluenza virus type 3 infected human Hep2 cells after 5 days by plaque reduction assay; assay type: functional, organism-based; conditions: Human respirovirus 3, HEp-2, 120 h; summary of the method: as §1
[21] = system: Respiratory syncytial virus; test: Antiviral activity against plaque picked A-33903-resistant RSV RSS from passage 2 in human Hep2 cells by plaque reduction assay; assay type: functional, organism-based; conditions: HEp-2; summary of the method: as §1
[22] = system: Respiratory syncytial virus; test: Antiviral activity against recombinant RSV expressing GFP infected HAE cells assessed as lack of viral replication-dependent green fluorescence level at 2 uM by fluorescence microscopy; assay type: functional, organism-based
[23] = system: Respiratory syncytial virus; test: Antiviral activity against RSV RSS with N protein […] mutation in human Hep2 cells after 5 days by plaque reduction assay; assay type: functional, organism-based; conditions: HEp-2, 120 h; summary of the method: as §1
[24] = system: Respiratory syncytial virus; test: Drug resistance, ratio of EC50 for plaque picked RSV604-resistant RSV RSS from passage 2 to EC50 for DMSO-passaged wild type RSV RSS; assay type: functional
[25] = system: Respiratory syncytial virus; test: Antiviral activity against RSV RSS infected human Hep2 cells after 5 days by plaque reduction assay; assay type: functional, organism-based; conditions: HEp-2, 120 h; summary of the method: as §1
[26] = system: Respiratory syncytial virus; test: Antiviral activity against RSV infected human Hep2 cells assessed as reduction of plaque formation pretreated 2 hrs before viral infection; assay type: functional, organism-based; conditions: HEp-2
Summary of the method: (§2)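 Plaque reduction in HEp-2 cells with compound added either 2 h before infection or 6 h after. Duplicate wells per dilution. Percent plaque reduction calculated against compound-free infected wells. Four independent experiments.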

[27] = Cytotoxicity against recombinant RSV expressing GFP infected HAE cells at 20 uM for 7 days; assay type: cell-based; conditions: human, 168 h
Summary of the method: (§3)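 Differentiated human airway epithelial cultures exposed to 20 μM compound for 7 days. Scored for gross cytotoxicity, leakage of basolateral fluid to the apical surface, and cilium beat frequency.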

[28] = system: Respiratory syncytial virus; test: Antiviral activity against recombinant RSV expressing GFP infected HAE cells assessed as inhibition of viral replication at 10 uM by fluorescence microscopy; assay type: functional, organism-based
[29] = system: Respiratory syncytial virus; test: Drug resistance, ratio of EC50 for RSV RSS with N protein L139I mutation to EC50 for wild type RSV RSS; assay type: functional
[30] = system: Respiratory syncytial virus; test: Antiviral activity against RSV B infected human Hep2 cells after 5 days by plaque reduction assay; assay type: functional, organism-based; conditions: HEp-2, 120 h; summary of the method: as §1
[31] = Toxicity in recombinant RSV expressing GFP infected HAE cells assessed as alteration of cilium beat frequency at 20 uM for 7 days; conditions: human, 168 h; summary of the method: as §3
[32] = system: Respiratory syncytial virus; test: Antiviral activity against recombinant RSV expressing GFP infected HAE cells assessed as inhibition of viral replication at 20 uM by fluorescence microscopy; assay type: functional, organism-based
[33] = system: Respiratory syncytial virus; test: Antiviral activity against recombinant RSV expressing GFP infected HAE cells assessed as inhibition of viral replication at 1 uM by fluorescence microscopy; assay type: functional, organism-based
[34] = system: Respiratory syncytial virus; test: Antiviral activity against 0.02 MOI RSV RSS infected human Hep2 cells assessed as inhibition of virus-induced cell death after 6 days by XTT assay; assay type: functional, organism-based; conditions: HEp-2, 144 h
[35] = system: Respiratory syncytial virus; test: Antiviral activity against recombinant RSV expressing GFP infected HAE cells assessed as lack of viral replication-dependent green fluorescence level at 10 uM by fluorescence microscopy; assay type: functional, organism-based
[36] = Toxicity in recombinant RSV expressing GFP infected HAE cells assessed as leakage of basolateral fluid to apical surface at 20 uM for 7 days; conditions: human, 168 h; summary of the method: as §3
[37] = system: Respiratory syncytial virus; test: Antiviral activity against RSV infected human Hep2 cells assessed as reduction of plaque formation treated 6 hrs after viral infection; assay type: functional, organism-based; conditions: HEp-2; summary of the method: as §2
[38] = system: Respiratory syncytial virus; test: Drug resistance, ratio of EC50 for RSV RSS with N protein N105D mutation to EC50 for wild type RSV RSS; assay type: functional
[39] = Therapeutic index, CC50 for human Hep2 cells to EC50 for RSV RSS; assay type: cell-based, HEp-2; conditions: read-out: Ratio CC50/EC50
Summary of the method: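 Ratio of CC50 from uninfected HEp-2 XTT control plates to EC50 from RSV RSS-infected XTT plates, both read after 6 days.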

O=C(Nc1ccccc1F)N[C@H]1N=C(c2ccccc2)c2ccccc2NC1=O [RSV-604]
EC50 [1]: 500 nM | EC50 [2]: > 20000 nM | Activity [3]: Active | EC50 (Bovine orthopneumovirus): 300 nM | EC50 [4]: 1700 nM | fold change (FC) [5]: 1.2 | EC50 [6]: 800 nM | EC50 [7]: 4780 nM | EC50 [8]: 2550 nM | EC50 [9]: 800 nM | EC50 (Human respirovirus 1): > 50000 nM | EC50 [10]: 6700 nM | EC50 [11]: 1140 nM | Activity [12]: Active | EC50 [13]: 800 nM | CC50 at 144 h [14]: > 50000 nM | fold change (FC) [15]: >20 | EC50 (Metapneumovirus): > 50000 nM | EC50 [16]: 30400 nM | EC50 [17]: > 50000 nM | fold change (FC) [18]: 3.9 | EC50 [19]: 860 nM | EC50 [20]: 600 nM | EC50 (Human respirovirus 3): > 50000 nM | EC50 [21]: 2700 nM | Activity [22]: Active | EC50 [23]: 6030 nM | fold change (FC) [24]: 50.7 | EC50 [25]: 900 nM | Activity [26]: Active | Activity [27]: Not Active | Activity [28]: Active | fold change (FC) [29]: 7 | EC50 [30]: 600 nM | Activity [31]: Not Active | Activity [32]: Active | Activity [33]: Active | EC50 [34]: 1400 nM | Activity [35]: Active | Activity [36]: Not Active | Activity [37]: Active | fold change (FC) [38]: 5 | selectivity ratio [39]: > 58

COc1cc(S(C)(=O)=O)ccc1C(=O)N[C@H]1N=C(c2ccccc2)c2ccccc2NC1=O
EC50 [4]: 1300 nM | EC50 [6]: 390 nM | CC50 at 144 h [14]: > 50000 nM | EC50 [16]: 16900 nM | EC50 [19]: 500 nM | EC50 [20]: 400 nM | fold change (FC) [24]: 42.3 | EC50 [25]: 500 nM | EC50 [30]: 430 nM | selectivity ratio [39]: > 100
